Results: ChEMBL document CHEMBL1681720, “Maintaining potent HTLV-I protease inhibition without the P3-cap moiety in small tetrapeptidic inhibitors” (Bioorg Med Chem Lett, 2011)

How the values were obtained:
Protease = Protease (Human T-cell leukemia virus type I, UniProt Q82134, L40I); assay: Inhibition of HTLV-1 protease L40I mutant by fluorimetric assay
Method in brief: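 Recombinant L40I-mutant HTLV-I protease, mutation limits autoproteolysis; fluorescent substrate cleavage. Percent inhibition measured singly at 1, 5, 10, 20, 50 and 100 nM test compound. IC50 read from fitted sigmoid plot, error range from RMSD of the plot.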

[1] = test system: T1, Protease (Human T-cell leukemia virus type I), Q82134 [L40I]; assay: Inhibition of HTLV-1 protease L40I mutant at 50 nM by fluorimetric assay
T1 sequence (whole entry): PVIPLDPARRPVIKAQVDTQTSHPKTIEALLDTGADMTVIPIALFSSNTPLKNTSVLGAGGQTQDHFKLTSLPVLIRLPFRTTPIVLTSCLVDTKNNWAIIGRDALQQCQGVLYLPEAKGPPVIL
Method in brief: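 Recombinant L40I-mutant HTLV-I protease, mutation limits autoproteolysis; fluorescent substrate read-out. Test compound at 50 nM, percent inhibition from single determinations.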

[2] = molecular target: Protease (Human immunodeficiency virus 1) (UniProt Q9YQ12); assay: Inhibition of recombinant HIV-1 protease at 50 nM
Sequence of Protease (Human immunodeficiency virus 1) (Q9YQ12 as listed by the source): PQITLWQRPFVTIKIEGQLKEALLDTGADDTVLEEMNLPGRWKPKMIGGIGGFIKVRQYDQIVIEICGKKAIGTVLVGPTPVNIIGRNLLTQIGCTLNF

SMILES | IC50 (Protease) [µM] | inhibition [1] [%] | inhibition [2] [%] | INH [2] [nM]
CCCC(=O)NC(C(=O)N[C@H](C(=O)N[C@@H](Cc1ccccc1)[C@H](O)C(=O)N1CSC(C)(C)[C@H]1C(=O)NCC(C)(C)C)C(C)(C)C)c1cc(F)c(F)c(F)c1 (stereo in doubt; 19a) [listing 1 of 2 here] | 0.0132 | – | – | –
CC(C)(C)CNC(=O)[C@H]1N(C(=O)[C@@H](O)[C@H](Cc2ccccc2)NC(=O)[C@@H](NC(=O)[C@@H](N)C(C)(C)C)C(C)(C)C)CSC1(C)C | – | 19 | 95 | –
CCCC(=O)NC(C(=O)N[C@H](C(=O)N[C@@H](Cc1ccccc1)[C@H](O)C(=O)N1CSC(C)(C)[C@H]1C(=O)NCC(C)(C)C)C(C)(C)C)c1cc(F)c(F)c(F)c1 (stereo in doubt; 19b) | – | 18 | 68 | –
CCCC(=O)NC(C(=O)N[C@H](C(=O)N[C@@H](Cc1ccccc1)[C@H](O)C(=O)N1CSC(C)(C)[C@H]1C(=O)NCC(C)(C)C)C(C)(C)C)c1cc(F)c(F)c(F)c1 (stereo in doubt; 20a) [listing 1 of 2 here] | 0.011 | – | – | –
CC(C)(C)CNC(=O)[C@H]1N(C(=O)[C@@H](O)[C@H](Cc2ccccc2)NC(=O)[C@@H](NC(=O)[C@@H](N)C2CCCCC2)C(C)(C)C)CSC1(C)C | 0.0358 | 65 | 99 | –
CC(C)(C)CNC(=O)[C@H]1N(C(=O)[C@@H](O)[C@H](Cc2ccccc2)NC(=O)[C@@H](NC(=O)[C@@H](O)c2ccccc2)C(C)(C)C)CSC1(C)C | – | 43 | 92 | –
CC(C)[C@H](N)C(=O)N[C@H](C(=O)N[C@@H](Cc1ccccc1)[C@H](O)C(=O)N1CSC(C)(C)[C@H]1C(=O)NCC(C)(C)C)C(C)(C)C | – | 26 | 96 | –
CC(C)(C)CNC(=O)[C@H]1N(C(=O)[C@@H](O)[C@H](Cc2ccccc2)NC(=O)[C@@H](NC(=O)C(=O)c2ccccc2)C(C)(C)C)CSC1(C)C | – | 33 | 76 | –
CC(C)(C)CNC(=O)[C@H]1N(C(=O)[C@@H](O)[C@H](Cc2ccccc2)NC(=O)[C@@H](NC(=O)C(C(=O)OCc2ccccc2)c2ccccc2)C(C)(C)C)CSC1(C)C (mixture of isomers) | – | 26 | 34 | –
CC(C)(C)CNC(=O)[C@H]1N(C(=O)[C@@H](O)[C@H](Cc2ccccc2)NC(=O)[C@@H](NC(=O)[C@@H](N)c2ccccc2)C(C)(C)C)CSC1(C)C | 0.037 | 69 | > 99 | –
CC(C)(C)CNC(=O)[C@H]1N(C(=O)[C@@H](O)[C@H](Cc2ccccc2)NC(=O)[C@@H](NC(=O)C2CCCCN2)C(C)(C)C)CSC1(C)C (stereo in doubt; 14a) | – | 24 | 93 | –
CCCC(=O)N[C@H](C(=O)N[C@H](C(=O)N[C@@H](Cc1ccccc1)[C@H](O)C(=O)N1CSC(C)(C)[C@H]1C(=O)NCC(C)(C)C)C(C)(C)C)[C@@H](C)CC | 0.0061 | 86 | 95 | –
CCCC(=O)N[C@H](C(=O)N[C@H](C(=O)N[C@@H](Cc1ccccc1)[C@H](O)C(=O)N1CSC(C)(C)[C@H]1C(=O)NCC(C)(C)C)C(C)(C)C)c1ccccc1 | 0.0064 | 93 | – | 99
CC(C)(C)CNC(=O)[C@H]1N(C(=O)[C@@H](O)[C@H](Cc2ccccc2)NC(=O)[C@@H](NC(=O)C2CCCCN2)C(C)(C)C)CSC1(C)C (single isomer, unassigned; enantiomer b) | – | 11 | 54 | –
CC(C)(C)CNC(=O)[C@H]1N(C(=O)[C@@H](O)[C@H](Cc2ccccc2)NC(=O)[C@@H](NC(=O)[C@@H](N)Cc2ccccc2)C(C)(C)C)CSC1(C)C | – | 28 | > 99 | –
CC(C)(C)CNC(=O)[C@H]1N(C(=O)[C@@H](O)[C@H](Cc2ccccc2)NC(=O)[C@@H](NC(=O)[C@H](O)c2ccccc2)C(C)(C)C)CSC1(C)C | – | 10 | 82 | –
CC(C)(C)CNC(=O)[C@H]1N(C(=O)[C@@H](O)[C@H](Cc2ccccc2)NC(=O)[C@@H](NC(=O)Cc2ccccc2)C(C)(C)C)CSC1(C)C | – | 8 | 22 | –
CCCC(=O)NC(C(=O)N[C@H](C(=O)N[C@@H](Cc1ccccc1)[C@H](O)C(=O)N1CSC(C)(C)[C@H]1C(=O)NCC(C)(C)C)C(C)(C)C)c1cc(F)c(F)c(F)c1 (stereo in doubt; 19a) [listing 2 of 2 here] | – | 84 | > 99 | –
CCCC(=O)NC(C(=O)N[C@H](C(=O)N[C@@H](Cc1ccccc1)[C@H](O)C(=O)N1CSC(C)(C)[C@H]1C(=O)NCC(C)(C)C)C(C)(C)C)c1cc(F)c(F)c(F)c1 (stereo in doubt; 20a) [listing 2 of 2 here] | – | 81 | > 99 | –
CC(C)(C)CNC(=O)[C@H]1N(C(=O)[C@@H](O)[C@H](Cc2ccccc2)NC(=O)[C@@H](NC(=O)C(C)(C)c2ccccc2)C(C)(C)C)CSC1(C)C | – | 4 | 80 | –
CC[C@H](C)[C@H](N)C(=O)N[C@H](C(=O)N[C@@H](Cc1ccccc1)[C@H](O)C(=O)N1CSC(C)(C)[C@H]1C(=O)NCC(C)(C)C)C(C)(C)C | – | 31 | 97 | –
CCCC(=O)NC(C(=O)N[C@H](C(=O)N[C@@H](Cc1ccccc1)[C@H](O)C(=O)N1CSC(C)(C)[C@H]1C(=O)NCC(C)(C)C)C(C)(C)C)c1cc(F)c(F)c(F)c1 (single isomer, unassigned; enantiomer b) | – | 20 | 80 | –
